According to ChEMBL document CHEMBL4622973, “Discovery of Potent Small-Molecule SIRT6 Activators: Structure-Activity Relationship and Anti-Pancreatic Ductal Adenocarcinoma Activity” (J Med Chem, 2020):
Active and inactive are the calls of the source. The calls are words filed in the database; no cut-off is given here.

Key:
[1] = test system: ASPC1; assay: Antiproliferative activity against human AsPC1 cells assessed as reduction in cell viability incubated for 72 hrs by MTT assay; type: functional, cell-based; settings: ASPC1, 72 h
Summary of the method: (§1)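 PDAC cells grown in DMEM or RPMI1640 with 10% FBS and penicillin/streptomycin at 37 °C, 5% CO2. Plated in triplicate, then treated with a concentration series for 72 h. Viability read by MTT. IC50 calculated from dose-response curves.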

[2] = test system: PANC-1; assay: Antitumor activity against human PANC1 cells xenografted in BALB/c nude mouse assessed as inhibition of tumor growth at 150 mg/kg/day, po for 30 days relative to control; type: functional; settings: PANC-1, po, 720 h, read-out: TGI
Summary of the method: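 Female BALB/c nude mice, 6-8 weeks old, injected subcutaneously in the right flank with 5×10^6–1×10^7 PANC-1 cells. At 130-150 mm³, mice randomized into 4 groups (n = 6) and dosed orally once daily for 30 days against vehicle. Tumor volume followed over time. Inhibition rate assessed against control.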

[3] = test system: MIA PaCa-2; assay: Antiproliferative activity against human MIAPaCa2 cells assessed as reduction in cell viability incubated for 72 hrs by MTT assay; type: functional, cell-based; settings: MIA PaCa-2, 72 h; summary of the method: as §1
[4] = test system: PANC-1; assay: Antiproliferative activity against human PANC1 cells assessed as reduction in cell viability incubated for 72 hrs by MTT assay; type: functional, cell-based; settings: PANC-1, 72 h; summary of the method: as §1
[5] = test system: BXPC-3; assay: Antiproliferative activity against human BxPC3 cells assessed as reduction in cell viability incubated for 72 hrs by MTT assay; type: functional, cell-based; settings: BXPC-3, 72 h; summary of the method: as §1
[6] = biological target: T1, NAD-dependent protein deacylase sirtuin-6 (Homo sapiens, UniProt Q8N6T7); assay: Activation of N-terminal his-tagged human SIRT6 expressed in Escherichia coli M15 [pREP4] assessed as increase in peptide demyristoylation at 100 uM incubated for 120 mins using Ac-EALPKK(Myr)-AMC substrate by FDL assay relative to control
Summary of the method: (§2)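 Demyristoylation: 1 µM recombinant SIRT6 preincubated with compound for 20 min at 37 °C in 50 mM Tris-HCl pH 8.0, BSA 1 mg/mL, 1 mM DTT, with 10 µM Ac-EALPKK(Myr)-AMC. Started with 1 mM NAD and run 120 min at 37 °C. Developed 120 min at 37 °C with 5 mg/mL trypsin/8 mM nicotinamide. Fluorescence read. Mean ± s.d., triplicate wells, three independent experiments.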

[7] = biological target: T1, NAD-dependent protein deacylase sirtuin-6; assay: Activation of N-terminal his-tagged human SIRT6 expressed in Escherichia coli M15 [pREP4] assessed as increase in peptide demyristoylation incubated for 120 mins using Ac-EALPKK(Myr)-AMC substrate by FDL assay relative to control
Summary of the method: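 Demyristoylation: 1 µM recombinant SIRT6 preincubated with compound for 20 min at 37 °C in 50 mM Tris-HCl pH 8.0, BSA 1 mg/mL, 1 mM DTT, with 10 µM Ac-EALPKK(Myr)-AMC. Fluorescence read. Mean ± s.d., triplicate wells, three independent experiments.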

[8] = biological target: T1, NAD-dependent protein deacylase sirtuin-6; assay: Activation of N-terminal his-tagged human SIRT6 expressed in Escherichia coli M15 [pREP4] assessed as increase in peptide demyristoylation at 20 uM incubated for 120 mins using Ac-EALPKK(Myr)-AMC substrate by FDL assay relative to control; summary of the method: as §2

T1 sequence (Q8N6T7 whole entry): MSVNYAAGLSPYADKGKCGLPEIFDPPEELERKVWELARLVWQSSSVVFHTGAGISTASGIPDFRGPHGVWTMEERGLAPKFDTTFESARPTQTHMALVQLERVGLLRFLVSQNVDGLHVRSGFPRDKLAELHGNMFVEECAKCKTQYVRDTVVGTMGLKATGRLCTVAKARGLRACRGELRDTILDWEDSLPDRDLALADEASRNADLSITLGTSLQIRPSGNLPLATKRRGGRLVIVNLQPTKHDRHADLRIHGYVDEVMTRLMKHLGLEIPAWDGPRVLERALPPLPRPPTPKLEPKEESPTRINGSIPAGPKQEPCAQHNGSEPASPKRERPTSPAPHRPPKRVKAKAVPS

SMILES | Activity [6] | EC1.5 [7] [µM] | Activity [8] [%] | other results
COC(=O)c1cc(NS(=O)(=O)c2cc(Cl)cc(Cl)c2)ccc1S(=O)(=O)Nc1cc(Br)c(F)cc1C | – | – | – | IC50 [1]: 50.5 µM; inhibition in vivo at 150 mg/kg/day [2]: 78%; IC50 [3]: 55.6 µM; IC50 [4]: 35.2 µM; IC50 [5]: 58 µM
COc1ccc(-c2cc(C(=O)Nc3ccc(Cl)c(Cl)c3)c3ccccc3n2)cc1OC | Active | 27.1 | 148 | –
COC(=O)c1c2c(c3ccccc3c1O)OC(C)(C)C=C2 | Active | 228 | – | –
COc1ccc(-c2cc(C(=O)Nc3cccc(Cl)c3C)c3ccccc3n2)cc1OC | – | 19 | 199 | –
O=C(Nc1cccc(Cl)c1Cl)c1cc(-c2cc3ccccc3o2)nc2ccccc12 | – | 20.7 | 163 | –
Cc1c(Cl)cccc1NC(=O)c1cc(-c2cc3ccccc3o2)nc2ccccc12 | – | 9.01 | 205 | –
COc1ccc(-c2cc(C(=O)NC(c3ccccc3)c3ccccc3)c3ccccc3n2)cc1OC | – | 5.97 | 276 | –

Continued, in another order:

Activity [6] | EC1.5 [7] [µM] | Activity [8] [%] | SMILES | other results
Active | 110 | – | COc1ccccc1C(=O)Nc1cc2c(cc1N1CCCCC1)n(C)c(=O)n2C | –
Active | 118 | – | Cc1cc(Nc2cc(CN3CCOCC3)c3nc(C)c(Cc4ccc(Cl)cc4F)n3n2)n[nH]1 | –
– | 6.38 | 250 | COc1ccc(-c2cc(C(=O)Nc3cc(C(F)(F)F)cc(C(F)(F)F)c3)c3ccccc3n2)cc1OC | –
